Experimental data published in ChEMBL document CHEMBL1141222, “Antitrypanosomal, antileishmanial, and antimalarial activities of quaternary arylalkylammonium 2-amino-4-chlorophenyl phenyl sulfides, a new class of trypanothione reductase inhibitor, and of N-acyl derivatives of 2-amino-4-chlorophenyl phenyl sulfide” (J Med Chem, 2005).
≈ marks a conversion by molar mass, not a printed value.

These compounds were tested against T1, Glutathione reductase, mitochondrial (Homo sapiens, UniProt P00390) (assay: Inhibitory activity against human glutathione reductase at 0.5 mM). Conditions: not given; call rule not given here.
T1 sequence (P00390 whole entry): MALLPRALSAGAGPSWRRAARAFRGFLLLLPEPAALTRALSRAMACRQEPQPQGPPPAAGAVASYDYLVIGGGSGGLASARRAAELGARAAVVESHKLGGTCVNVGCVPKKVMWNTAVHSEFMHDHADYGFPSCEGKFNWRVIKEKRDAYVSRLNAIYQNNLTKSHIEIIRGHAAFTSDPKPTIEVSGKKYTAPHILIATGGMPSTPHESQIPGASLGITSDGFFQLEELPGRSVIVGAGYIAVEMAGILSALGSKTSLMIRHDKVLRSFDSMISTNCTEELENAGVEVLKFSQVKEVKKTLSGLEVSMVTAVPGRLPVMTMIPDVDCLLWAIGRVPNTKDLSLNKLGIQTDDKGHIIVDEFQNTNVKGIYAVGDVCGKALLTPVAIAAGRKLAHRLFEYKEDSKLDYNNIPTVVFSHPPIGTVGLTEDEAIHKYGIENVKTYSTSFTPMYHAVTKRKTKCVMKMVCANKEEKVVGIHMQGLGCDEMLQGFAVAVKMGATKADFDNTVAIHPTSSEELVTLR

Compound | Ki
C[N+](C)(CCCNc1cc(Cl)ccc1Sc1ccccc1)c1ccc(Cl)c(Cl)c1 | Not Active

What follows are compounds tested against T2, Trypanothione reductase (Trypanosoma cruzi, UniProt P28593) (assay: Inhibitory activity against trypanothione reductase from Trypanosoma cruzi using 0.12 mM TSST substrate). Conditions: not given.
In short: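 Recombinant T. cruzi TR overexpressed in E. coli JM109, homogeneous by SDS-PAGE. I50 read by interpolation from velocity vs inhibitor concentration, fitted to the linear competitive equation by nonlinear regression.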

T2 sequence (P28593 whole entry): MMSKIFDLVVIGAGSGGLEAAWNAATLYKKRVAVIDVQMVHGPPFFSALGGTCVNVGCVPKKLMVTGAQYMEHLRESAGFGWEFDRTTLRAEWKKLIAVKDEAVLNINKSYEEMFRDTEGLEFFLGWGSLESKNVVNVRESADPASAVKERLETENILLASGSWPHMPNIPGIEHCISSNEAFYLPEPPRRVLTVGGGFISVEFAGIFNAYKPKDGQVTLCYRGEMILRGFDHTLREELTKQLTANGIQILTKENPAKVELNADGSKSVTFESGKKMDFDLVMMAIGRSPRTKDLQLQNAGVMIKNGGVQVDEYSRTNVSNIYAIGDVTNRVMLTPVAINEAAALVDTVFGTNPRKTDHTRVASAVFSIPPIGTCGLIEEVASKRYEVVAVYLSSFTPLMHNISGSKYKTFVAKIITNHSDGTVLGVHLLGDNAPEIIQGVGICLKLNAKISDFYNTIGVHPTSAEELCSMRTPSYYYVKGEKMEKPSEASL

Compound | IC50
CC(C)(C)c1ccc([N+](C)(C)CCCN)cc1 | 0.6 µM

The compounds below were run on KB (assay: Cytotoxicity in KB cells). Conditions: Homo sapiens.
Assay type: functional, cell-based

Compound | IC50
CC(C)(C)c1ccc([N+](C)(C)CCCN)cc1 | > 300 µg/mL
CCCC(=O)Nc1cc(Cl)ccc1Sc1ccccc1 | > 300 µg/mL
CCC(=O)Nc1cc(Cl)ccc1Sc1ccccc1 | 93.1 µg/mL (≈ 319 µM)
O=C(Cc1ccccc1)Nc1cc(Cl)ccc1Sc1ccccc1 | > 300 µg/mL
CC(C)(C)c1ccc([N+](C)(C)CCCNc2cc(Cl)ccc2Sc2ccccc2)cc1 | 2.14 µg/mL
O=C(Nc1cc(Cl)ccc1Sc1ccccc1)c1ccccc1 | 9 µg/mL (≈ 26.5 µM)
CC(C)(C)c1ccc([N+](C)(C)CCCN2c3ccccc3Sc3ccc(Cl)cc32)cc1 | 2.88 µg/mL
O=C(Nc1cc(Cl)ccc1Sc1ccccc1)c1ccc([N+](=O)[O-])cc1 | 223 µg/mL (≈ 579 µM)
O=[N+]([O-])c1cc(Cl)ccc1Sc1ccccc1 | 43.1 µg/mL (≈ 162 µM)
Nc1cc(Cl)ccc1Sc1ccccc1 | 47.9 µg/mL (≈ 203 µM)
C[N+](C)(CCCN1c2ccccc2Sc2ccc(Cl)cc21)c1ccc(Cl)c(Cl)c1 | 3.5 µg/mL

Each compound was assayed against T2, Trypanothione reductase (assay: Linear competitive inhibition of trypanothione reductase from Trypanosoma cruzi using TSST substrate). Conditions: not given.

Compound | Ki
CC(C)(C)c1ccc([N+](C)(C)CCCNc2cc(Cl)ccc2Sc2ccccc2)cc1 | 2.67 µM
CC(C)(C)c1ccc([N+](C)(C)CCCN2c3ccccc3Sc3ccc(Cl)cc32)cc1 | 0.57 µM
C[N+](C)(CCCN1c2ccccc2Sc2ccc(Cl)cc21)c1ccc(Cl)c(Cl)c1 | 0.18 µM

The compounds below were run on Trypanosoma cruzi (assay: Antitrypanosomal activity against Trypanosoma cruzi Tulahuan). Conditions: not given.
Assay type: functional, organism-based

Compound | IC50
CC(C)(C)c1ccc([N+](C)(C)CCCN)cc1 | > 30 µg/mL
CCCC(=O)Nc1cc(Cl)ccc1Sc1ccccc1 | 9.4 µg/mL (≈ 30.7 µM)
CCC(=O)Nc1cc(Cl)ccc1Sc1ccccc1 | 18.3 µg/mL (≈ 62.7 µM)
O=C(Cc1ccccc1)Nc1cc(Cl)ccc1Sc1ccccc1 | > 30 µg/mL
CC(C)(C)c1ccc([N+](C)(C)CCCNc2cc(Cl)ccc2Sc2ccccc2)cc1 | < 1.1 µg/mL
O=C(Nc1cc(Cl)ccc1Sc1ccccc1)c1ccccc1 | 19.8 µg/mL (≈ 58.3 µM)
CC(C)(C)c1ccc([N+](C)(C)CCCN2c3ccccc3Sc3ccc(Cl)cc32)cc1 | < 1.1 µg/mL
O=C(Nc1cc(Cl)ccc1Sc1ccccc1)c1ccc([N+](=O)[O-])cc1 | > 30 µg/mL
O=[N+]([O-])c1cc(Cl)ccc1Sc1ccccc1 | 11.3 µg/mL (≈ 42.5 µM)
Nc1cc(Cl)ccc1Sc1ccccc1 | 6.7 µg/mL (≈ 28.4 µM)
C[N+](C)(CCCN1c2ccccc2Sc2ccc(Cl)cc21)c1ccc(Cl)c(Cl)c1 | < 1.1 µg/mL

These compounds were tested against T2, Trypanothione reductase (assay: Linear competitive inhibition of trypanothione reductase from Trypanosoma cruzi using (ZCG.dmapa)2 substrate). Conditions: not given.

Compound | Ki
CC(C)(C)c1ccc([N+](C)(C)CCCNc2cc(Cl)ccc2Sc2ccccc2)cc1 | 6.5 µM
CC(C)(C)c1ccc([N+](C)(C)CCCN2c3ccccc3Sc3ccc(Cl)cc32)cc1 | 66 µM
C[N+](C)(CCCNc1cc(Cl)ccc1Sc1ccccc1)c1ccc(OCc2ccccc2)cc1 | 6.6 µM
C[N+](C)(CCCNc1cc(Cl)ccc1Sc1ccccc1)c1ccc(Cl)c(Cl)c1 | 1.69 µM
C[N+](C)(CCCNc1cc(Cl)ccc1Sc1ccccc1)C(c1ccccc1)c1ccccc1 | 5.3 µM
C[N+](C)(CCCNc1cc(Cl)ccc1Sc1ccccc1)c1ccccc1 | 14.2 µM

Each compound was assayed on Leishmania donovani (assay: Antileishmanial activity against Leishmania donovani HU3). Conditions: not given.
Assay type: functional, organism-based
In short: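 Peritoneal exudate macrophages from CD1 mice (harvested 24 h after starch induction) held 24 h in RPMI1640 + 10% HIFCS, 37 °C, 5% CO2, then infected with hamster-spleen HU3 amastigotes at 5:1. After 24 h, drug exposure for 5 days (overlay replaced day 3), top 30 µg/mL, quadruplicate. Giemsa-stained slides scored microscopically; IC50 by curve fit. Pentostam positive control.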

Compound | IC50
CC(C)(C)c1ccc([N+](C)(C)CCCN)cc1 | > 30 µg/mL
CCCC(=O)Nc1cc(Cl)ccc1Sc1ccccc1 | > 30 µg/mL
CCC(=O)Nc1cc(Cl)ccc1Sc1ccccc1 | > 30 µg/mL
O=C(Cc1ccccc1)Nc1cc(Cl)ccc1Sc1ccccc1 | > 30 µg/mL
CC(C)(C)c1ccc([N+](C)(C)CCCNc2cc(Cl)ccc2Sc2ccccc2)cc1 | 3.9 µg/mL
O=C(Nc1cc(Cl)ccc1Sc1ccccc1)c1ccccc1 | > 30 µg/mL
CC(C)(C)c1ccc([N+](C)(C)CCCN2c3ccccc3Sc3ccc(Cl)cc32)cc1 | 3.8 µg/mL
O=C(Nc1cc(Cl)ccc1Sc1ccccc1)c1ccc([N+](=O)[O-])cc1 | > 30 µg/mL
O=[N+]([O-])c1cc(Cl)ccc1Sc1ccccc1 | > 30 µg/mL
Nc1cc(Cl)ccc1Sc1ccccc1 | > 30 µg/mL
C[N+](C)(CCCN1c2ccccc2Sc2ccc(Cl)cc21)c1ccc(Cl)c(Cl)c1 | 4 µg/mL

What follows are compounds tested on Trypanosoma brucei rhodesiense (assay: Antitrypanosomal activity against Trypanosoma brucei rhodesiense STIB900). Conditions: not given.
Assay type: functional, organism-based
In short: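 STIB900 bloodstream trypomastigotes in HMI-18 + 15% HIFCS, seeded at 2 × 10⁵/mL onto drug dilutions (top 30 µg/mL), 72 h at 37 °C, 5% CO2; pentamidine reference.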

Compound | IC50
CC(C)(C)c1ccc([N+](C)(C)CCCN)cc1 | > 30 µg/mL
CCCC(=O)Nc1cc(Cl)ccc1Sc1ccccc1 | 14.2 µg/mL (≈ 46.4 µM)
CCC(=O)Nc1cc(Cl)ccc1Sc1ccccc1 | 11.3 µg/mL (≈ 38.7 µM)
O=C(Cc1ccccc1)Nc1cc(Cl)ccc1Sc1ccccc1 | 7.4 µg/mL (≈ 20.9 µM)
CC(C)(C)c1ccc([N+](C)(C)CCCNc2cc(Cl)ccc2Sc2ccccc2)cc1 | 0.01 µg/mL
O=C(Nc1cc(Cl)ccc1Sc1ccccc1)c1ccccc1 | 8.7 µg/mL (≈ 25.6 µM)
CC(C)(C)c1ccc([N+](C)(C)CCCN2c3ccccc3Sc3ccc(Cl)cc32)cc1 | 0.02 µg/mL
O=C(Nc1cc(Cl)ccc1Sc1ccccc1)c1ccc([N+](=O)[O-])cc1 | > 30 µg/mL
O=[N+]([O-])c1cc(Cl)ccc1Sc1ccccc1 | 11.5 µg/mL (≈ 43.3 µM)
Nc1cc(Cl)ccc1Sc1ccccc1 | 4.4 µg/mL (≈ 18.7 µM)
C[N+](C)(CCCN1c2ccccc2Sc2ccc(Cl)cc21)c1ccc(Cl)c(Cl)c1 | 0.02 µg/mL

The compounds below were run against T2, Trypanothione reductase (assay: (§1) Mixed inhibition of trypanothione reductase from Trypanosoma cruzi using TSST substrate). Conditions: not given.
In short: (§2)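 E. coli JM109-expressed T. cruzi TR (3 µg/mL), 25 °C, 0.02 M HEPES pH 7.25 containing 0.15 M KCl, 1 mM EDTA and 0.1 mM NADPH. TSST as variable substrate at 30-240 µM against a series of inhibitor concentrations. Absorbance read at 340 nm. Ki and Ki′ obtained from Dixon, Lineweaver-Burk and Cornish-Bowden plots fitted to a mixed inhibition model.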

Compound | Ki | IC50
CC(C)(C)c1ccc([N+](C)(C)CCCN)cc1 | 0.15 µM | –
CCCC(=O)Nc1cc(Cl)ccc1Sc1ccccc1 | 11.3 µM | 30.5 µM
CCC(=O)Nc1cc(Cl)ccc1Sc1ccccc1 | 20 µM | 31.6 µM
O=C(Cc1ccccc1)Nc1cc(Cl)ccc1Sc1ccccc1 | 24.6 µM | 36.8 µM
O=C(Nc1cc(Cl)ccc1Sc1ccccc1)c1ccccc1 | 24.5 µM | 49.6 µM
O=C(Nc1cc(Cl)ccc1Sc1ccccc1)c1ccc([N+](=O)[O-])cc1 | 42.8 µM | 44.5 µM
Nc1cc(Cl)ccc1Sc1ccccc1 | 150 µM | –
C[N+](C)(CCCN1c2ccccc2Sc2ccc(Cl)cc21)c1ccc(Cl)c(Cl)c1 | 0.44 µM | –

These compounds were tested against Trypanothione reductase (Trypanosoma cruzi) (UniProt P28593) (assay: as §1). Conditions: not given.
In short: as §2

Sequence of Trypanothione reductase (Trypanosoma cruzi) (P28593 whole entry, looked up): as the sequence (P28593 whole entry) above

Compound | Ki'
CCCC(=O)Nc1cc(Cl)ccc1Sc1ccccc1 | 42.6 µM
CCC(=O)Nc1cc(Cl)ccc1Sc1ccccc1 | 29.3 µM
O=C(Cc1ccccc1)Nc1cc(Cl)ccc1Sc1ccccc1 | 35.9 µM
O=C(Nc1cc(Cl)ccc1Sc1ccccc1)c1ccccc1 | 37.7 µM
O=C(Nc1cc(Cl)ccc1Sc1ccccc1)c1ccc([N+](=O)[O-])cc1 | 12.9 µM
Nc1cc(Cl)ccc1Sc1ccccc1 | 860 µM
C[N+](C)(CCCN1c2ccccc2Sc2ccc(Cl)cc21)c1ccc(Cl)c(Cl)c1 | 3.5 µM

Each compound was assayed on Plasmodium falciparum (assay: Antimalarial activity against Plasmodium falciparum 3D7). Conditions: not given.
Assay type: functional, organism-based
In short: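 Asynchronous 3D7 cultures (65-75% rings) in RPMI 1640, 5% hematocrit, 0.5% parasitemia, 37 °C, 5% CO2; top final drug concentration 30. After 24 h, [3H]-hypoxanthine ([…]) added, then 48 h more. Plates freeze/thawed and harvested; uptake by scintillation counting; IC50 by curve fit.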

Compound | IC50
CC(C)(C)c1ccc([N+](C)(C)CCCN)cc1 | > 30 µg/mL
CCCC(=O)Nc1cc(Cl)ccc1Sc1ccccc1 | 19.1 µg/mL (≈ 62.5 µM)
CCC(=O)Nc1cc(Cl)ccc1Sc1ccccc1 | > 30 µg/mL
O=C(Cc1ccccc1)Nc1cc(Cl)ccc1Sc1ccccc1 | 30 µg/mL (≈ 84.8 µM)
CC(C)(C)c1ccc([N+](C)(C)CCCNc2cc(Cl)ccc2Sc2ccccc2)cc1 | 0.6 µg/mL
O=C(Nc1cc(Cl)ccc1Sc1ccccc1)c1ccccc1 | > 30 µg/mL
CC(C)(C)c1ccc([N+](C)(C)CCCN2c3ccccc3Sc3ccc(Cl)cc32)cc1 | 0.13 µg/mL
O=C(Nc1cc(Cl)ccc1Sc1ccccc1)c1ccc([N+](=O)[O-])cc1 | > 30 µg/mL
O=[N+]([O-])c1cc(Cl)ccc1Sc1ccccc1 | 15.6 µg/mL (≈ 58.7 µM)
Nc1cc(Cl)ccc1Sc1ccccc1 | 11.3 µg/mL (≈ 47.9 µM)
C[N+](C)(CCCN1c2ccccc2Sc2ccc(Cl)cc21)c1ccc(Cl)c(Cl)c1 | 0.47 µg/mL
